{"source": "ChEMBL document CHEMBL1156360", "about": "“New phenylpropanoid esters of sucrose from Polygonum lapathifolium” (J Nat Prod, 2001)", "type_in_all_cases": "cell-based", "key": {"[1]": {"test_system": "Raji", "test": "Inhibition of 12-O-tetradecanoylphorbol-13-acetate-induced EBV-early antigen activation in human Raji cells at 1000 molar ratio relative to TPA", "set-up": "scale not given: the % may be the effect or the level left", "conditions": "human gammaherpesvirus 4", "method_in_brief": "(§1)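 Raji cells (virus nonproducer, 1×10^6/mL) were cultured 48 h at 37 °C in 1 mL medium with n-butyric acid (4 mmol), TPA inducer (32 pmol = 20 ng in DMSO) and compound in DMSO. Dose is the mol ratio to TPA. EA-positive cells on smears were found by indirect immunofluorescence using NPC patient serum. Triplicate assays; induction is given relative to the butyric acid + TPA control (100%).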"}, "[2]": {"test_system": "Raji", "test": "Inhibition of 12-O-tetradecanoylphorbol-13-acetate-induced EBV-early antigen activation in human Raji cells at 10 molar ratio relative to TPA", "set-up": "scale not given: the % may be the effect or the level left", "conditions": "human gammaherpesvirus 4", "method_in_brief": "as §1"}, "[3]": {"test": "Cytotoxicity against human Raji cells assessed as cell viability at 100 molar ratio by Trypan blue method", "conditions": "read-out: Activity", "method_in_brief": "(§2)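 Raji cells (1×10^6/mL) given n-butyric acid (4 mmol), TPA (32 pmol = 20 ng per mL, in DMSO) and test compound in DMSO, then held at 37 °C for 48 h. Dose is the mol ratio of compound to TPA. Viability of the treated cells was scored by Trypan Blue staining.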"}, "[4]": {"test_system": "Raji", "test": "Inhibition of 12-O-tetradecanoylphorbol-13-acetate-induced EBV-early antigen activation in human Raji cells at 500 molar ratio relative to TPA", "set-up": "scale not given: the % may be the effect or the level left", "conditions": "human gammaherpesvirus 4", "method_in_brief": "as §1"}, "[5]": {"test": "Cytotoxicity against human Raji cells assessed as cell viability at 1000 molar ratio by Trypan blue method", "conditions": "read-out: Activity", "method_in_brief": "as §2"}, "[6]": {"test": "Cytotoxicity against human Raji cells assessed as cell viability at 10 molar ratio by Trypan blue method", "conditions": "read-out: Activity", "method_in_brief": "as §2"}, "[7]": {"test": "Cytotoxicity against human Raji cells assessed as cell viability at 500 molar ratio by Trypan blue method", "conditions": "read-out: Activity", "method_in_brief": "as §2"}, "[8]": {"test_system": "Raji", "test": "Inhibition of 12-O-tetradecanoylphorbol-13-acetate-induced EBV-early antigen activation in human Raji cells at 100 molar ratio relative to TPA", "set-up": "scale not given: the % may be the effect or the level left", "conditions": "human gammaherpesvirus 4", "method_in_brief": "as §1"}}}
{"smiles": "COc1cc(/C=C/C(=O)OC[C@H]2O[C@H](O[C@]3(COC(=O)/C=C/c4ccc(O)c(OC)c4)O[C@H](COC(=O)/C=C/c4ccc(O)cc4)[C@@H](O)[C@@H]3OC(=O)/C=C/c3ccc(O)cc3)[C@H](O)[C@@H](O)[C@@H]2O)ccc1O", "note": "[LAPATHOSIDE A]", "values": [{"measurement": "Activity", "setting": "[1]", "value": 10, "unit": "%"}, {"measurement": "Activity", "setting": "[2]", "value": 95, "unit": "%"}, {"measurement": "viability at 100 molar ratio", "setting": "[3]", "value": "> 80", "unit": "%"}, {"measurement": "Activity", "setting": "[4]", "value": 37.2, "unit": "%"}, {"measurement": "viability at 1000 molar ratio", "setting": "[5]", "value": 70, "unit": "%"}, {"measurement": "viability at 10 molar ratio", "setting": "[6]", "value": "> 80", "unit": "%"}, {"measurement": "viability at 500 molar ratio", "setting": "[7]", "value": "> 80", "unit": "%"}, {"measurement": "Activity", "setting": "[8]", "value": 70.9, "unit": "%"}]}
{"smiles": "COc1cc(/C=C/C(=O)OC[C@H]2O[C@H](O[C@]3(CO)O[C@H](COC(=O)/C=C/c4ccc(O)cc4)[C@@H](O)[C@@H]3OC(=O)/C=C/c3ccc(O)cc3)[C@H](O)[C@@H](O)[C@@H]2O)ccc1O", "note": "[LAPATHOSIDE C]", "values": [{"measurement": "Activity", "setting": "[1]", "value": 33.6, "unit": "%"}, {"measurement": "Activity", "setting": "[2]", "value": 100, "unit": "%"}, {"measurement": "viability at 100 molar ratio", "setting": "[3]", "value": "> 80", "unit": "%"}, {"measurement": "Activity", "setting": "[4]", "value": 59, "unit": "%"}, {"measurement": "viability at 1000 molar ratio", "setting": "[5]", "value": 70, "unit": "%"}, {"measurement": "viability at 10 molar ratio", "setting": "[6]", "value": "> 80", "unit": "%"}, {"measurement": "viability at 500 molar ratio", "setting": "[7]", "value": "> 80", "unit": "%"}, {"measurement": "Activity", "setting": "[8]", "value": 83.5, "unit": "%"}]}
{"smiles": "Oc1cc(O)c2c(c1)O[C@@H](c1ccc(O)c(O)c1)[C@H](O)C2", "note": "[(-)-CATECHIN]", "values": [{"measurement": "Activity", "setting": "[1]", "value": 11.3, "unit": "%"}, {"measurement": "Activity", "setting": "[2]", "value": 100, "unit": "%"}, {"measurement": "viability at 100 molar ratio", "setting": "[3]", "value": "> 80", "unit": "%"}, {"measurement": "Activity", "setting": "[4]", "value": 41.3, "unit": "%"}, {"measurement": "viability at 1000 molar ratio", "setting": "[5]", "value": 70, "unit": "%"}, {"measurement": "viability at 10 molar ratio", "setting": "[6]", "value": "> 80", "unit": "%"}, {"measurement": "viability at 500 molar ratio", "setting": "[7]", "value": "> 80", "unit": "%"}, {"measurement": "Activity", "setting": "[8]", "value": 75.8, "unit": "%"}]}
{"smiles": "O=C(/C=C/c1ccc(O)cc1)OC[C@H]1O[C@@](CO)(O[C@H]2O[C@H](CO)[C@@H](O)[C@H](O)[C@H]2O)[C@@H](OC(=O)/C=C/c2ccc(O)cc2)[C@@H]1O", "note": "[LAPATHOSIDE D]", "values": [{"measurement": "Activity", "setting": "[1]", "value": 10.5, "unit": "%"}, {"measurement": "Activity", "setting": "[2]", "value": 100, "unit": "%"}, {"measurement": "viability at 100 molar ratio", "setting": "[3]", "value": "> 80", "unit": "%"}, {"measurement": "Activity", "setting": "[4]", "value": 38.3, "unit": "%"}, {"measurement": "viability at 1000 molar ratio", "setting": "[5]", "value": 70, "unit": "%"}, {"measurement": "viability at 10 molar ratio", "setting": "[6]", "value": "> 80", "unit": "%"}, {"measurement": "viability at 500 molar ratio", "setting": "[7]", "value": "> 80", "unit": "%"}, {"measurement": "Activity", "setting": "[8]", "value": 71.4, "unit": "%"}]}
{"smiles": "CC[C@H](CC[C@@H](C)[C@H]1CC[C@H]2[C@@H]3C(=O)C=C4C[C@@H](O)CC[C@]4(C)[C@H]3CC[C@]12C)C(C)C", "values": [{"measurement": "Activity", "setting": "[1]", "value": 11.5, "unit": "%"}, {"measurement": "Activity", "setting": "[2]", "value": 100, "unit": "%"}, {"measurement": "viability at 100 molar ratio", "setting": "[3]", "value": "> 80", "unit": "%"}, {"measurement": "Activity", "setting": "[4]", "value": 42.8, "unit": "%"}, {"measurement": "viability at 1000 molar ratio", "setting": "[5]", "value": 60, "unit": "%"}, {"measurement": "viability at 10 molar ratio", "setting": "[6]", "value": "> 80", "unit": "%"}, {"measurement": "viability at 500 molar ratio", "setting": "[7]", "value": "> 80", "unit": "%"}, {"measurement": "Activity", "setting": "[8]", "value": 71.5, "unit": "%"}]}
{"smiles": "COc1cc(/C=C/C(=O)OC[C@H]2O[C@@](COC(=O)/C=C/c3ccc(O)c(OC)c3)(O[C@H]3O[C@H](COC(=O)/C=C/c4ccc(O)c(OC)c4)[C@@H](O)[C@H](O)[C@H]3O)[C@@H](OC(=O)/C=C/c3ccc(O)cc3)[C@@H]2O)ccc1O", "note": "[LAPATHOSIDE B]", "values": [{"measurement": "Activity", "setting": "[1]", "value": 26.8, "unit": "%"}, {"measurement": "Activity", "setting": "[2]", "value": 100, "unit": "%"}, {"measurement": "viability at 100 molar ratio", "setting": "[3]", "value": "> 80", "unit": "%"}, {"measurement": "Activity", "setting": "[4]", "value": 51.6, "unit": "%"}, {"measurement": "viability at 1000 molar ratio", "setting": "[5]", "value": 60, "unit": "%"}, {"measurement": "viability at 10 molar ratio", "setting": "[6]", "value": "> 80", "unit": "%"}, {"measurement": "viability at 500 molar ratio", "setting": "[7]", "value": "> 80", "unit": "%"}, {"measurement": "Activity", "setting": "[8]", "value": 77.9, "unit": "%"}]}
{"smiles": "CC[C@H](CC[C@@H](C)[C@H]1CC[C@H]2[C@@H]3CC=C4C[C@@H](O[C@@H]5O[C@H](CO)[C@@H](O)[C@H](O)[C@H]5O)CC[C@]4(C)[C@H]3CC[C@]12C)C(C)C", "note": "[SITOGLUSIDE]", "values": [{"measurement": "Activity", "setting": "[1]", "value": 14.8, "unit": "%"}, {"measurement": "Activity", "setting": "[2]", "value": 100, "unit": "%"}, {"measurement": "viability at 100 molar ratio", "setting": "[3]", "value": "> 80", "unit": "%"}, {"measurement": "Activity", "setting": "[4]", "value": 45.7, "unit": "%"}, {"measurement": "viability at 1000 molar ratio", "setting": "[5]", "value": 60, "unit": "%"}, {"measurement": "viability at 10 molar ratio", "setting": "[6]", "value": "> 80", "unit": "%"}, {"measurement": "viability at 500 molar ratio", "setting": "[7]", "value": "> 80", "unit": "%"}, {"measurement": "Activity", "setting": "[8]", "value": 73.9, "unit": "%"}]}
{"smiles": "COC(=O)/C=C/c1ccc(O)cc1", "note": "[METHYL P-HYDROXYCINNAMATE]", "values": [{"measurement": "Activity", "setting": "[1]", "value": 15.7, "unit": "%"}, {"measurement": "Activity", "setting": "[2]", "value": 100, "unit": "%"}, {"measurement": "viability at 100 molar ratio", "setting": "[3]", "value": "> 80", "unit": "%"}, {"measurement": "Activity", "setting": "[4]", "value": 42.6, "unit": "%"}, {"measurement": "viability at 1000 molar ratio", "setting": "[5]", "value": 70, "unit": "%"}, {"measurement": "viability at 10 molar ratio", "setting": "[6]", "value": "> 80", "unit": "%"}, {"measurement": "viability at 500 molar ratio", "setting": "[7]", "value": "> 80", "unit": "%"}, {"measurement": "Activity", "setting": "[8]", "value": 77.5, "unit": "%"}]}
{"smiles": "COc1cc(/C=C/C(=O)OC[C@H]2O[C@H](O[C@]3(COC(=O)/C=C/c4ccc(O)cc4)O[C@H](COC(=O)/C=C/c4ccc(O)cc4)[C@@H](O)[C@@H]3OC(=O)/C=C/c3ccc(O)cc3)[C@H](O)[C@@H](O)[C@@H]2O)ccc1O", "note": "[VANICOSIDE B]", "values": [{"measurement": "Activity", "setting": "[1]", "value": 11.8, "unit": "%"}, {"measurement": "Activity", "setting": "[2]", "value": 100, "unit": "%"}, {"measurement": "viability at 100 molar ratio", "setting": "[3]", "value": "> 80", "unit": "%"}, {"measurement": "Activity", "setting": "[4]", "value": 40.9, "unit": "%"}, {"measurement": "viability at 1000 molar ratio", "setting": "[5]", "value": 70, "unit": "%"}, {"measurement": "viability at 10 molar ratio", "setting": "[6]", "value": "> 80", "unit": "%"}, {"measurement": "viability at 500 molar ratio", "setting": "[7]", "value": "> 80", "unit": "%"}, {"measurement": "Activity", "setting": "[8]", "value": 70, "unit": "%"}]}
{"smiles": "O=C(/C=C/c1ccc(O)cc1)OC[C@H]1O[C@@](COC(=O)/C=C/c2ccc(O)cc2)(O[C@H]2O[C@H](CO)[C@@H](O)[C@H](O)[C@H]2O)[C@@H](OC(=O)/C=C/c2ccc(O)cc2)[C@@H]1O", "note": "[HYDROPIPEROSIDE]", "values": [{"measurement": "Activity", "setting": "[1]", "value": 10.6, "unit": "%"}, {"measurement": "Activity", "setting": "[2]", "value": 100, "unit": "%"}, {"measurement": "viability at 100 molar ratio", "setting": "[3]", "value": "> 80", "unit": "%"}, {"measurement": "Activity", "setting": "[4]", "value": 39.6, "unit": "%"}, {"measurement": "viability at 1000 molar ratio", "setting": "[5]", "value": 70, "unit": "%"}, {"measurement": "viability at 10 molar ratio", "setting": "[6]", "value": "> 80", "unit": "%"}, {"measurement": "viability at 500 molar ratio", "setting": "[7]", "value": "> 80", "unit": "%"}, {"measurement": "Activity", "setting": "[8]", "value": 71.5, "unit": "%"}]}
